This note sets out measurements from ChEMBL document CHEMBL1130749, “Inhibitors of the chymotrypsin-like activity of proteasome based on di- and tri-peptidyl alpha-keto aldehydes (glyoxals)” (Bioorg Med Chem Lett, 1998).

Peptide text beside a SMILES is read from it. * marks the point of attachment. Cbz = O=C(OCc1ccccc1)*

Test [1] addresses Proteasome. The test can be described thus: Inhibitory constant for the inactivation of the chymotrypsin like activity of proteasome from human red blood corpuscles was determined. It counts as subcellular. Put shortly: (§1)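 Proteasome isolated from human erythrocytes by a previously described procedure. Its chymotrypsin-like activity was followed by hydrolysis of the fluorogenic substrate Suc-Leu-Leu-Val-Tyr-NHMec. Inhibition was treated as slow-binding, with a fast EI complex forming first and then isomerising to a tight EI*. Ki* was obtained from the final steady-state rates using a rearranged competitive-inhibition equation.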

In test [2] the test system is Proteasome. As to the kind of experiment: Inhibitory constant for the inactivation of the chymotrypsin like activity of proteasome from human red blood corpuscles was determined; NI means no inhibition. It is filed as subcellular. Put shortly:
as §1

The molecule `CC(C)C[C@H](NC(=O)[C@H](C)NC(=O)OCc1ccccc1)C(=O)C=O` had a Ki at Proteasome [1] of 3.86 µM.

The molecule `CC(C)C[C@H](NC(=O)OCc1ccccc1)C(=O)N[C@@H](Cc1ccccc1)C(=O)C=O` displayed a Ki on Proteasome [1] of 1.4 µM.

As to `CC(C)[C@H](NC(=O)OCc1ccccc1)C(=O)N[C@@H](Cc1ccccc1)C(=O)C=O`, the Ki on Proteasome [1] is 2.05 µM.

For `CC(=O)N[C@@H](CCCN=C(N)N)C(=O)N[C@@H](CCCN=C(N)N)C(=O)C=O`, the Ki entry with Proteasome [2] was “Not Active”.

The molecule `C[C@H](NC(=O)OCc1ccccc1)C(=O)N[C@@H](Cc1ccccc1)C(=O)C=O` had a Ki at Proteasome [1] of 9.2 µM.

On Proteasome [1], `CC(C)C[C@H](NC(=O)[C@@H](CC(C)C)NC(=O)OCc1ccccc1)C(=O)N[C@@H](Cc1ccc(O)cc1)C(=O)C=O` displayed a Ki of 0.0031 µM.

`CC(C)C[C@@H](C=O)NC(=O)[C@H](CC(C)C)NC(=O)[C@H](CC(C)C)NC(=O)OCc1ccccc1` [MG-132] (Cbz-Leu-Leu-Leu-aldehyde) yielded a Ki on Proteasome [1] of 0.004 µM.

For the molecule `CC(=O)N[C@@H](C(=O)N[C@@H](CC(C)C)C(=O)N[C@@H](CCCCN)C(=O)C=O)C(C)C`, in the test with Proteasome [2], the Ki result is “Not Active”.

On Proteasome [1], `CC(C)C[C@H](NC(=O)[C@H](CC(C)C)NC(=O)[C@@H](CC(C)C)NC(=O)c1ccccc1)C(=O)C=O` yielded a Ki of 0.0037 µM.

As for `O=CC(=O)[C@H](Cc1ccccc1)NC(=O)[C@@H]1CCCN1C(=O)OCc1ccccc1`, the Ki result with Proteasome [2] is reported as “Not Active”.
